The text below walks through data of ChEMBL document CHEMBL3856229, “Hybrid Antibiotic Overcomes Resistance in P. aeruginosa by Enhancing Outer Membrane Penetration and Reducing Efflux” (J Med Chem, 2016).

Structures are written as SMILES.

What all share (type): functional
The test system of assay [1] is Pseudomonas aeruginosa. The assay can be described thus: Antimicrobial activity against Pseudomonas aeruginosa PAO750. An outline of the steps: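 MICs were measured in PAO1 and in PAO750. PAO750 is a PAO1 derivative lacking the MexAB-OprM, MexCD-OprJ, MexEF-OprN, MexJK and MexXY efflux pumps and the outer membrane protein OpmH.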
In assay [2] the test system is Pseudomonas aeruginosa. The experiment in a line: Antibacterial activity against multidrug-resistant/tobramycin-susceptible Pseudomonas aeruginosa isolate 86053.
Assay [3] relates to Pseudomonas aeruginosa. The assay can be described thus: Antibacterial activity against multidrug-resistant/tobramycin-susceptible Pseudomonas aeruginosa isolate 86141.
Assay [4] has as its system Pseudomonas aeruginosa. The assay can be described thus: Antibacterial activity against Pseudomonas aeruginosa PAO1 assessed as fractional inhibitory concentration index after 18 hrs in presence of vancomycin by checkerboard method. An outline of the steps:
(§1)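 Checkerboard combinations of the hybrid with each partner antibiotic were tested against P. aeruginosa PAO1. Interaction is expressed as the fractional inhibitory concentration (FIC) index: ≤0.5 means synergy, 1–2 no interaction, ≥4 antagonism.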

For assay [5], the system named is Escherichia coli. The assay can be described thus: Antibacterial activity against amikacin-resistant Escherichia coli isolate CAN-ICU 63074 after 24 hrs by microtitre broth dilution method. The conditions noted are these: isolate CAN-ICU 63074, 24 h.
Assay [6] has as its system Pseudomonas aeruginosa. The assay can be described thus: Antibacterial activity against Pseudomonas aeruginosa PAO1 assessed as fractional inhibitory concentration index after 18 hrs in presence of moxifloxacin by checkerboard method. The method in brief: as §1

For orientation: MIC means the smallest concentration in the dilution series that meets the test's criterion for growth inhibition. Higher therefore signals a need for much substance.

Consider `COc1c(N2C[C@@H]3CCCN(CCCCCCCCCCCCO[C@@H]4[C@@H](O[C@H]5O[C@H](CO)[C@@H](O)[C@H](N)[C@H]5O)[C@H](N)C[C@H](N)[C@H]4O[C@H]4O[C@H](CN)[C@@H](O)C[C@H]4N)[C@@H]3C2)c(F)cc2c(=O)c(C(=O)O)cn(C3CC3)c12.Cl.Cl.Cl.Cl.Cl`, for which the minimal inhibitory concentration (MIC) amounted to 0.5 µg/mL in assay [1], 4 µg/mL in assay [2], 4 µg/mL in assay [3] and 4 µg/mL in assay [5]. Besides, the entries for the “fractional inhibitory concentration index (FICI)” value in assay [4] and in assay [6] were 0.26 and 0.18, respectively.
